{"source": "ChEMBL document CHEMBL5365541", "about": "“Designing peptide amphiphiles as novel antibacterials and antibiotic adjuvants against gram-negative bacteria” (Bioorg Med Chem, 2023)", "key": {"Acinetobacter baumannii": {"system": "Acinetobacter baumannii", "assay": "Antibacterial activity against Acinetobacter baumannii incubated for 20 to 24 hrs by broth microdilution method", "format": "functional", "conditions": "time 20-24 hrs", "how_it_was_run": "(§1)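 Broth microdilution: colonies suspended directly to 1.5×10^8 CFU/mL (0.5 McFarland), then diluted in Mueller–Hinton broth to ~10^5 CFU/mL final. PA stock 1 mg/mL in water, pH 7, serially diluted in MHB. Plates incubated 20–24 h at 37 °C. MIC = lowest concentration inhibiting growth, read as OD600 with optional 1% TTC staining. Triplicate.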"}, "Escherichia coli [1]": {"system": "Escherichia coli", "assay": "Antibacterial activity against Escherichia coli K12 incubated for 20 to 24 hrs by broth microdilution method", "format": "functional", "conditions": "time 20-24 hrs", "how_it_was_run": "as §1"}, "Staphylococcus aureus [2]": {"system": "Staphylococcus aureus", "assay": "Antibacterial activity against methicillin resistant Staphylococcus aureus JE2 measured over 21 days by broth microdilution method", "format": "functional, organism-based", "conditions": "time 21.0 day"}, "[3]": {"assay": "Retention time of the compound by RP-HPLC analysis", "format": "physicochemical", "how_it_was_run": "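Reverse-phase HPLC, linear gradient 0–100% acetonitrile in water with 0.1% TFA over 20 min; retention time recorded.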"}, "Staphylococcus aureus [4]": {"system": "Staphylococcus aureus", "assay": "Antibacterial activity against methicillin-resistant Staphylococcus aureus JE2 incubated for 20 to 24 hrs by broth microdilution method", "format": "functional", "conditions": "time 20-24 hrs", "how_it_was_run": "(§2)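 Broth microdilution in MHB: direct colony suspension at 0.5 McFarland diluted to ~10^5 CFU/mL final; peptide stock 1 mg/mL in water at pH 7, serially diluted. Incubated 20-24 h at 37 °C; MIC taken as the lowest concentration inhibiting growth (OD 600 nm, 1% TTC stain); triplicate; vancomycin and gentamicin as positive controls.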"}, "Staphylococcus aureus [5]": {"system": "Staphylococcus aureus", "assay": "Antibacterial activity against methicillin-resistant Staphylococcus aureus 13C incubated for 20 to 24 hrs by broth microdilution method", "format": "functional", "conditions": "time 20-24 hrs", "how_it_was_run": "as §2"}, "HT-29 [6]": {"system": "HT-29", "assay": "(§3) Cytotoxicity against human HT-29 cells assessed as inhibition of cell growth incubated for 24 hrs at pH 6.5 by MTT assay", "format": "toxicity, cell-based", "conditions": "ht-29, pH 6.5, 24 h, time 24 hrs", "how_it_was_run": "(§4)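 HT-29 cells in McCoy's 5a with 10% FBS were seeded at 15,000 cells/well and grown 24 h at 37 °C, 10% CO2. Medium then changed to pH 7.4 or pH 6.5 (20 mM MOPS, acidified with HCl). Peptide added in 2-fold dilutions, 7.8–500 µg/mL, for 24 h. Wells washed and given fresh pH 7.4 medium. MTT (12 mM, 10 µL) added for 4 h, then SDS-HCl for 4 h; A570 read.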"}, "HT-29 [7]": {"system": "HT-29", "assay": "(§5) Cytotoxicity against human HT-29 cells assessed as inhibition of cell growth incubated for 24 hrs at pH 7.4 by MTT assay", "format": "toxicity, cell-based", "conditions": "ht-29, pH 7.4, 24 h, time 24 hrs", "how_it_was_run": "as §4"}, "[8]": {"assay": "Self assembly property of the compound assessed as zeta potential at 250 ug/mL at pH 7 measured after 2 hrs", "format": "physicochemical", "conditions": "pH 7, 2 h, dose 250 µg/ml", "how_it_was_run": "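Peptide self-assembled at 1 mg/mL, pH 7, annealed 2 h at 80 °C, and aged overnight. Diluted to 250 µg/mL in water; zeta potential measured at 25 °C.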"}, "[9]": {"assay": "Self assembly property of the compound assessed as formation of micelles at 1 mg/ml incubated overnight by transmission electron microscopy", "format": "physicochemical", "how_it_was_run": "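Samples were dissolved at 2 mM in water, pH 7, and left at room temperature overnight. Applied to copper grids for 5 min, blotted, and negatively stained with NanoVan for 30 s. Imaged by TEM at 120 kV.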"}, "Escherichia coli [10]": {"system": "Escherichia coli", "assay": "Ratio of MIC for Escherichia coli K12 at pH 5.5 to MIC for Escherichia coli K12 at pH 7.0"}, "Staphylococcus aureus [11]": {"system": "Staphylococcus aureus", "assay": "Ratio of MIC for methicillin-resistant Staphylococcus aureus JE2 at pH 5.5 to MIC for methicillin-resistant Staphylococcus aureus JE2 at pH 7.0"}, "HT-29 [12]": {"system": "HT-29", "assay": "Cytotoxicity against human HT-29 cells assessed as reduction in cell viability at 500 ug/ml incubated for 24 hrs at pH 6.5 by MTT assay", "format": "toxicity, cell-based", "conditions": "ht-29, pH 6.5, 24 h, dose 500 µg/ml", "how_it_was_run": "as §4"}, "[13]": {"assay": "Cytotoxicity against human HT-29 cells assessed as viable cells at 250 ug/ml incubated for 24 hrs at pH 7.4 by MTT assay", "format": "toxicity, cell-based", "conditions": "at 250 µg/mL, read-out: Activity", "how_it_was_run": "as §4"}, "HT-29 [14]": {"system": "HT-29", "assay": "Cytotoxicity against human HT-29 cells assessed as loss of cell viability at 125 ug/ml incubated for 24 hrs at pH 7.4 by MTT assay", "format": "toxicity, cell-based", "conditions": "ht-29, pH 7.4, 24 h, at 125 µg/mL", "how_it_was_run": "as §4"}, "[15]": {"assay": "as §3", "format": "toxicity, cell-based", "conditions": "HT-29 cells, pH 6.5", "how_it_was_run": "as §4"}, "[16]": {"assay": "as §5", "format": "toxicity, cell-based", "conditions": "HT-29 cells, pH 7.4", "how_it_was_run": "as §4"}, "Staphylococcus aureus [17]": {"system": "Staphylococcus aureus", "assay": "Antibacterial activity against Methicillin-resistant Staphylococcus aureus JE2 infected in Galleria mellonella assessed as survival at 50 mg/kg measured after 4 days relative to control", "format": "functional", "conditions": "JE2, 96 h, time 4 day", "how_it_was_run": "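G. mellonella larvae injected with 10 µL MRSA JE2 at a pre-set infective dose (60-80% lethality within 48 h, not 100% within 24 h) into last left proleg; after 2 h, 10 µL peptide or antibiotic injected into last right proleg; larvae held at 37 °C, mortality recorded daily for 4 days; untreated infected and PBS-only larvae as controls.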"}}, "note": "The source made the active and inactive calls. The calls are words filed in the database; no cut-off is given here. Starred links: 1 amine or outer side, 2 acyl side, 3 side chain; linkers in the order of their positions; H or OH if unused. Non-standard residues stand in square brackets, D forms with d. Residues, ends and D or L forms follow the SMILES beside them. ξ: configuration not given here. X3 = CCCCCCCCCCCCCCCCCCN([C@@H](Cc1c[nH]cn1)C(=O)[*:2])[*:1]; X5 = CCCCCCCCCCCCCCCCCCN([C@@H](CCCNC(=N)N)C(=O)[*:2])[*:1]; ξDap = NCC(N)C(=O)O", "data": [{"molecule": "CNC(C)[C@@H]1CC[C@@H](N)[C@@H](O[C@H]2[C@H](O)[C@@H](O[C@H]3OC[C@](C)(O)[C@H](NC)[C@H]3O)[C@H](N)C[C@@H]2N)O1", "note": "(stereo partly drawn)", "values": [{"measurement": "MIC", "setting": "Acinetobacter baumannii", "result": 1, "unit": "µg/mL"}, {"measurement": "MIC", "setting": "Escherichia coli [1]", "result": 1, "unit": "µg/mL"}, {"measurement": "Activity", "setting": "Staphylococcus aureus [2]", "result": "Active"}]}, {"molecule": "CCCCCCCCCCCCCCCCCCN[C@@H](C)C(=O)N[C@@H](C)C(=O)NC(CN)C(=O)NC(CN)C(=O)NC(CN)C(=O)O", "note": "(stereo partly drawn)", "values": [{"measurement": "Retention_time", "setting": "[3]", "result": 15.9, "unit": "min"}, {"measurement": "MIC", "setting": "Acinetobacter baumannii", "result": 64, "unit": "µg/mL"}, {"measurement": "MIC", "setting": "Escherichia coli [1]", "result": 32, "unit": "µg/mL"}, {"measurement": "MIC", "setting": "Staphylococcus aureus [4]", "result": 32, "unit": "µg/mL"}, {"measurement": "MIC", "setting": "Staphylococcus aureus [5]", "result": 64, "unit": "µg/mL"}, {"measurement": "Activity", "setting": "HT-29 [6]", "result": "Non-Toxic"}, {"measurement": "Activity", "setting": "HT-29 [7]", "result": "Non-Toxic"}, {"measurement": "Activity", "setting": "[8]", "result": 10.3, "unit": "mV"}, {"measurement": "Activity", "setting": "[9]", "result": "Active"}, {"measurement": "Ratio", "setting": "Escherichia coli [10]", "result": "> 1"}, {"measurement": "Ratio", "setting": "Staphylococcus aureus [11]", "result": "> 1"}]}, {"molecule": "CCCCCCCCCCCCCCCCCCN[C@@H](Cc1c[nH]cn1)C(=O)N[C@@H](Cc1c[nH]cn1)C(=O)NC(CN)C(=O)NC(CN)C(=O)NC(CN)C(=O)O", "note": "(stereo partly drawn) (H-[X3]H[ξDap][ξDap][ξDap]-OH)", "values": [{"measurement": "Activity", "setting": "HT-29 [12]", "result": "Non-Toxic"}, {"measurement": "viability at 24 h, 250 ug/ml", "setting": "[13]", "result": 0, "unit": "%"}, {"measurement": "Activity", "setting": "HT-29 [14]", "result": 100, "unit": "%"}, {"measurement": "Retention_time", "setting": "[3]", "result": 14.4, "unit": "min"}, {"measurement": "MIC", "setting": "Acinetobacter baumannii", "result": 64, "unit": "µg/mL"}, {"measurement": "MIC", "setting": "Escherichia coli [1]", "result": 64, "unit": "µg/mL"}, {"measurement": "MIC", "setting": "Staphylococcus aureus [4]", "result": 64, "unit": "µg/mL"}, {"measurement": "MIC", "setting": "Staphylococcus aureus [5]", "result": 32, "unit": "µg/mL"}, {"measurement": "IC50 at 24 h", "setting": "[15]", "result": 72.3, "unit": "µg/mL"}, {"measurement": "IC50 at 24 h", "setting": "[16]", "result": 126, "unit": "µg/mL"}, {"measurement": "Activity", "setting": "[8]", "result": 30.4, "unit": "mV"}, {"measurement": "Activity", "setting": "[9]", "result": "Active"}, {"measurement": "Ratio", "setting": "Escherichia coli [10]", "result": "> 1"}, {"measurement": "Ratio", "setting": "Staphylococcus aureus [11]", "result": "> 1"}]}, {"molecule": "CCCCCCCCCCCCCCCCCCN[C@@H](CCCNC(=N)N)C(=O)N[C@@H](CCCNC(=N)N)C(=O)NC(CN)C(=O)NC(CN)C(=O)NC(CN)C(=O)O", "note": "(stereo partly drawn) (H-[X5]R[ξDap][ξDap][ξDap]-OH)", "values": [{"measurement": "Retention_time", "setting": "[3]", "result": 14.6, "unit": "min"}, {"measurement": "MIC", "setting": "Acinetobacter baumannii", "result": 32, "unit": "µg/mL"}, {"measurement": "MIC", "setting": "Escherichia coli [1]", "result": 32, "unit": "µg/mL"}, {"measurement": "MIC", "setting": "Staphylococcus aureus [4]", "result": 32, "unit": "µg/mL"}, {"measurement": "MIC", "setting": "Staphylococcus aureus [5]", "result": 16, "unit": "µg/mL"}, {"measurement": "IC50 at 24 h", "setting": "[15]", "result": 81.7, "unit": "µg/mL"}, {"measurement": "IC50 at 24 h", "setting": "[16]", "result": 117, "unit": "µg/mL"}, {"measurement": "Activity", "setting": "[8]", "result": 30.1, "unit": "mV"}, {"measurement": "Activity", "setting": "[9]", "result": "Active"}, {"measurement": "Ratio", "setting": "Escherichia coli [10]", "result": "> 1"}, {"measurement": "Ratio", "setting": "Staphylococcus aureus [11]", "result": "> 1"}]}, {"molecule": "CO[C@H]1/C=C/O[C@@]2(C)Oc3c(C)c(O)c4c(O)c(c(/C=N/N5CCN(C)CC5)c(O)c4c3C2=O)NC(=O)/C(C)=C\\C=C\\[C@H](C)[C@H](O)[C@@H](C)[C@@H](O)[C@@H](C)[C@H](OC(C)=O)[C@@H]1C", "note": "[RIFAMPIN]", "values": [{"measurement": "MIC", "setting": "Acinetobacter baumannii", "result": 8, "unit": "µg/mL"}, {"measurement": "MIC", "setting": "Escherichia coli [1]", "result": 8, "unit": "µg/mL"}]}, {"molecule": "CN[C@H](CC(C)C)C(=O)N[C@H]1C(=O)N[C@@H](CC(N)=O)C(=O)N[C@H]2C(=O)N[C@H]3C(=O)N[C@H](C(=O)N[C@H](C(=O)O)c4cc(O)cc(O)c4-c4cc3ccc4O)[C@H](O)c3ccc(c(Cl)c3)Oc3cc2cc(c3O[C@@H]2O[C@H](CO)[C@@H](O)[C@H](O)[C@H]2O[C@H]2C[C@](C)(N)[C@H](O)[C@H](C)O2)Oc2ccc(cc2Cl)[C@H]1O", "note": "[VANCOMYCIN]", "values": [{"measurement": "MIC", "setting": "Escherichia coli [1]", "result": 128, "unit": "µg/mL"}, {"measurement": "survival at 50 mg/kg", "setting": "Staphylococcus aureus [17]", "result": 30, "unit": "%"}]}]}
